Measured values: ChEMBL document CHEMBL2417469, “Synthesis of novel analogs of 2-pyrazoline obtained from [(7-chloroquinolin-4-yl)amino]chalcones and hydrazine as potential antitumor and antimalarial agents” (Eur J Med Chem, 2013)

Assays:
Type in all cases: functional
Plasmodium falciparum = assay: Antimalarial activity against Plasmodium falciparum NF54 infected in human serum at 20 ug/ml after 48 hrs by fluorometric method
Procedure, shortened: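 Asynchronous P. falciparum NF54 at 1.5–2% parasitemia, 5% hematocrit in RPMI with 10% human serum, exposed 48 h at 37 °C under 90% N2/5% CO2/5% O2 at the stated concentration; parasite DNA stained with ethidium bromide after proteinase K lysis; viability % = (Flu treated − medium)/(Flu untreated − medium) ×100; triplicate.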

BT-549 = assay: Cytotoxicity against human BT549 cells after 48 hrs by SRB assay; conditions: BT-549, 48 h
Procedure, shortened: (§1)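 NCI 60-cell-line screen. Cells preincubated 24 h at 37 °C, 5% CO2; time-zero plates TCA-fixed. Compounds dissolved in DMSO and tested at five concentrations (100, 10, 1.0, 0.1, 0.01 µM) for 48 h continuous exposure. Adherent cells fixed with cold TCA (10% final), then SRB stained; absorbance at 515 nm. GI50, TGI and LC50 calculated from growth relative to time-zero and untreated controls.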

T47D = assay: Cytotoxicity against human T47D cells after 48 hrs by SRB assay
Procedure, shortened: (§2)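 NCI 60-cell screen. Cells grew 24 h (37 °C, 5% CO2) before compound was added. Compounds were in DMSO and diluted in medium with gentamicin, then tested at five levels (100, 10, 1.0, 0.1, 0.01 µM) with 48 h continuous exposure. Adherent cells were fixed with TCA (10% final) and stained with 0.4% SRB, absorbance read at 515 nm. A time-zero plate was included. LC50 is the concentration giving 50% loss of protein relative to time zero.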

SN12C = assay: Cytotoxicity against human SN12C cells after 48 hrs by SRB assay; procedure, shortened: as §1
ACHN = assay: Cytotoxicity against human ACHN cells after 48 hrs by SRB assay; conditions: for CC50: read-out: LC50 (the source's name); procedure, shortened: as §1
NCI/ADR-RES = assay: Cytotoxicity against human NCI/ADR-RES cells after 48 hrs by SRB assay; conditions: for CC50: read-out: LC50 (the source's name); procedure, shortened: as §1
OVCAR-5 = assay: Cytotoxicity against human OVCAR5 cells after 48 hrs by SRB assay; conditions: OVCAR-5, 48 h; procedure, shortened: as §1
OVCAR-3 = assay: Cytotoxicity against human OVCAR3 cells after 48 hrs by SRB assay; conditions: OVCAR-3, 48 h; procedure, shortened: as §1
UACC-257 = assay: Cytotoxicity against human UACC257 cells after 48 hrs by SRB assay; conditions: UACC-257, 48 h; procedure, shortened: as §2
SK-MEL-5 = assay: Cytotoxicity against human SK-MEL-5 cells after 48 hrs by SRB assay; conditions: SK-MEL-5, 48 h; procedure, shortened: as §1
SNB-75 = assay: Cytotoxicity against human SNB75 cells after 48 hrs by SRB assay; conditions: SNB-75, 48 h; procedure, shortened: as §2
SF-295 = assay: Cytotoxicity against human SF295 cells after 48 hrs by SRB assay; conditions: SF-295, 48 h; procedure, shortened: as §1
SW-620 = assay: Cytotoxicity against human SW620 cells after 48 hrs by SRB assay; conditions: SW-620, 48 h; procedure, shortened: as §2
NCI-H522 = assay: Cytotoxicity against human NCI-H522 cells after 48 hrs by SRB assay; conditions: NCI-H522, 48 h; procedure, shortened: as §1
COLO 205 = assay: Cytotoxicity against human COLO205 cells after 48 hrs by SRB assay; conditions: COLO 205, 48 h; procedure, shortened: as §1
NCI-H460 = assay: Cytotoxicity against human NCI-H460 cells after 48 hrs by SRB assay; conditions: NCI-H460, 48 h; procedure, shortened: as §1
NCI-H23 = assay: Cytotoxicity against human NCI-H23 cells after 48 hrs by SRB assay; conditions: NCI-H23, 48 h; for CC50: read-out: LC50 (the source's name); procedure, shortened: as §1
HOP-62 = assay: Cytotoxicity against human HOP62 cells after 48 hrs by SRB assay; conditions: HOP-62, 48 h; procedure, shortened: as §1
[1] = Cytotoxicity against human EKVX cells after 48 hrs by SRB assay; procedure, shortened: as §1
RPMI-8226 = assay: Cytotoxicity against human RPMI8226 cells after 48 hrs by SRB assay; conditions: RPMI-8226, 48 h; procedure, shortened: as §1
MOLT-4 = assay: Cytotoxicity against human MOLT4 cells after 48 hrs by SRB assay; conditions: MOLT-4, 48 h; procedure, shortened: as §1
K562 = assay: Cytotoxicity against human K562 cells after 48 hrs by SRB assay; conditions: K562, 48 h; procedure, shortened: as §1
HL-60(TB) = assay: Cytotoxicity against human HL-60(TB) cells after 48 hrs by SRB assay; conditions: HL-60, 48 h; for CC50: read-out: LC50 (the source's name); procedure, shortened: as §1

COc1ccc(C2CC(c3cccc(Nc4ccnc5cc(Cl)ccc45)c3)=NN2C=O)cc1 (stereo unspecified)
inhibition at 20 µg/mL (Plasmodium falciparum): 4.1%
GI50 (BT-549): 0.45 µM
LC50 (50% net cell kill vs time zero) (BT-549): 55.6 µM
GI50 (T47D): 0.53 µM
LC50 (concentration giving 50% cell kill relative to time zero) (T47D): > 100 µM
GI50 (SN12C): 0.78 µM
LC50 (50% net cell kill relative to time zero) (SN12C): > 100 µM
GI50 (ACHN): 0.87 µM
CC50 (ACHN): > 100 µM
GI50 (NCI/ADR-RES): 0.35 µM
CC50 (NCI/ADR-RES): > 100 µM
GI50 (OVCAR-5): 3.51 µM
LC50 (OVCAR-5): > 100 µM
GI50 (OVCAR-3): 0.47 µM
LC50 (OVCAR-3): 77.4 µM
LC50 (UACC-257): > 100 µM
GI50 (SK-MEL-5): 0.41 µM
LC50 (concentration killing 50% of cells present at time zero) (SK-MEL-5): > 100 µM
GI50 (SNB-75): 0.33 µM
LC50 (50% net cell kill) (SNB-75): > 100 µM
GI50 (SF-295): 0.32 µM
LC50 (SF-295): > 100 µM
GI50 (SW-620): 0.36 µM
LC50 (SW-620): > 100 µM
GI50 (NCI-H522): 0.3 µM
CC50 (NCI-H522; read-out: LC50 (the source's name)): > 100 µM
GI50 (COLO 205): 0.45 µM
LC50 (COLO 205): 13.9 µM
GI50 (NCI-H460): 0.4 µM
LC50 (NCI-H460): > 100 µM
GI50 (NCI-H23): 0.95 µM
CC50 (NCI-H23): > 100 µM
GI50 (HOP-62): 0.66 µM
LC50 (50% lethal concentration) (HOP-62): > 100 µM
GI50 [1]: 0.64 µM
LC50 [1]: > 100 µM
GI50 (RPMI-8226): 16.7 µM
LC50 (concentration killing 50% of cells) (RPMI-8226): > 100 µM
GI50 (MOLT-4): 0.49 µM
LC50 (MOLT-4): > 100 µM
GI50 (K562): 0.29 µM
LC50 (concentration killing 50% of cells) (K562): > 100 µM
GI50 (HL-60(TB)): 0.25 µM
CC50 (HL-60(TB)): 5.28 µM

COc1ccc(C2CC(c3ccc(Nc4ccnc5cc(Cl)ccc45)cc3)=NN2C=O)cc1 (stereo unspecified)
inhibition at 20 µg/mL (Plasmodium falciparum): 0%
GI50 (BT-549): 10.9 µM
LC50 (50% net cell kill vs time zero) (BT-549): > 100 µM
GI50 (T47D): 1.38 µM
LC50 (concentration giving 50% cell kill relative to time zero) (T47D): > 100 µM
GI50 (SN12C): 12.6 µM
LC50 (50% net cell kill relative to time zero) (SN12C): > 100 µM
GI50 (ACHN): 7.02 µM
CC50 (ACHN): > 100 µM
GI50 (NCI/ADR-RES): 7.04 µM
CC50 (NCI/ADR-RES): > 100 µM
GI50 (OVCAR-5): > 100 µM
LC50 (OVCAR-5): > 100 µM
GI50 (OVCAR-3): 14.5 µM
LC50 (OVCAR-3): > 100 µM
GI50 (UACC-257): 4.39 µM
LC50 (UACC-257): > 100 µM
GI50 (SK-MEL-5): 0.62 µM
LC50 (concentration killing 50% of cells present at time zero) (SK-MEL-5): > 100 µM
GI50 (SNB-75): > 100 µM
LC50 (50% net cell kill) (SNB-75): > 100 µM
GI50 (SF-295): 24.8 µM
LC50 (SF-295): > 100 µM
GI50 (SW-620): 35.8 µM
LC50 (SW-620): > 100 µM
GI50 (COLO 205): 3.56 µM
LC50 (COLO 205): > 100 µM
GI50 (NCI-H460): > 100 µM
LC50 (NCI-H460): > 100 µM
GI50 (NCI-H23): 5.06 µM
CC50 (NCI-H23): > 100 µM
GI50 (HOP-62): 43.7 µM
LC50 (50% lethal concentration) (HOP-62): > 100 µM
GI50 [1]: > 100 µM
LC50 [1]: > 100 µM
GI50 (RPMI-8226): 2.71 µM
LC50 (concentration killing 50% of cells) (RPMI-8226): > 100 µM
GI50 (MOLT-4): 2.54 µM
LC50 (MOLT-4): > 100 µM
GI50 (HL-60(TB)): 2.23 µM
CC50 (HL-60(TB)): > 100 µM

COc1cc(C2CC(c3ccc(Nc4ccnc5cc(Cl)ccc45)cc3)=NN2C=O)cc(OC)c1OC (stereo unspecified)
inhibition at 20 µg/mL (Plasmodium falciparum): 5.8%
GI50 (BT-549): 1.91 µM
LC50 (50% net cell kill vs time zero) (BT-549): 8.23 µM
GI50 (T47D): 2.33 µM
LC50 (concentration giving 50% cell kill relative to time zero) (T47D): > 100 µM
GI50 (SN12C): 4.37 µM
LC50 (50% net cell kill relative to time zero) (SN12C): > 100 µM
GI50 (ACHN): 3.24 µM
CC50 (ACHN): 47 µM
GI50 (NCI/ADR-RES): 7.88 µM
CC50 (NCI/ADR-RES): > 100 µM
GI50 (OVCAR-5): 69.2 µM
LC50 (OVCAR-5): > 100 µM
GI50 (OVCAR-3): 1.91 µM
LC50 (OVCAR-3): 6.03 µM
GI50 (UACC-257): 2.84 µM
LC50 (UACC-257): 55.4 µM
GI50 (SK-MEL-5): 1.98 µM
LC50 (concentration killing 50% of cells present at time zero) (SK-MEL-5): 35.5 µM
GI50 (SNB-75): 5.19 µM
LC50 (50% net cell kill) (SNB-75): > 100 µM
GI50 (SF-295): 5.63 µM
LC50 (SF-295): > 100 µM
GI50 (SW-620): 3.49 µM
LC50 (SW-620): > 100 µM
GI50 (COLO 205): 3.73 µM
LC50 (COLO 205): > 100 µM
GI50 (NCI-H460): 4.42 µM
LC50 (NCI-H460): > 100 µM
GI50 (NCI-H23): 20.4 µM
CC50 (NCI-H23): > 100 µM
GI50 (HOP-62): 4.13 µM
LC50 (50% lethal concentration) (HOP-62): 96.1 µM
GI50 [1]: 11.7 µM
LC50 [1]: > 100 µM
GI50 (RPMI-8226): 2.56 µM
LC50 (concentration killing 50% of cells) (RPMI-8226): > 100 µM
GI50 (MOLT-4): 3.36 µM
LC50 (MOLT-4): > 100 µM
GI50 (HL-60(TB)): 2.53 µM
CC50 (HL-60(TB)): 75.8 µM

Cc1ccc(C2CC(c3ccc(Nc4ccnc5cc(Cl)ccc45)cc3)=NN2C=O)cc1 (stereo unspecified)
inhibition at 20 µg/mL (Plasmodium falciparum): 0%
GI50 (BT-549): 1.65 µM
LC50 (50% net cell kill vs time zero) (BT-549): > 100 µM
GI50 (T47D): 1.51 µM
LC50 (concentration giving 50% cell kill relative to time zero) (T47D): > 100 µM
GI50 (SN12C): 7.23 µM
LC50 (50% net cell kill relative to time zero) (SN12C): > 100 µM
GI50 (ACHN): 3.27 µM
CC50 (ACHN): > 100 µM
GI50 (NCI/ADR-RES): 5.22 µM
CC50 (NCI/ADR-RES): > 100 µM
GI50 (OVCAR-5): > 100 µM
LC50 (OVCAR-5): > 100 µM
GI50 (OVCAR-3): 6.82 µM
LC50 (OVCAR-3): > 100 µM
GI50 (UACC-257): > 100 µM
LC50 (UACC-257): > 100 µM
GI50 (SK-MEL-5): 1.74 µM
LC50 (concentration killing 50% of cells present at time zero) (SK-MEL-5): > 100 µM
GI50 (SNB-75): > 100 µM
LC50 (50% net cell kill) (SNB-75): > 100 µM
GI50 (SF-295): 4 µM
LC50 (SF-295): > 100 µM
GI50 (SW-620): > 100 µM
LC50 (SW-620): > 100 µM
GI50 (COLO 205): 4.59 µM
LC50 (COLO 205): > 100 µM
GI50 (NCI-H460): > 100 µM
LC50 (NCI-H460): > 100 µM
GI50 (NCI-H23): 6.93 µM
CC50 (NCI-H23): > 100 µM
GI50 (HOP-62): > 100 µM
LC50 (50% lethal concentration) (HOP-62): > 100 µM
LC50 [1]: > 100 µM
GI50 (RPMI-8226): 2.18 µM
LC50 (concentration killing 50% of cells) (RPMI-8226): > 100 µM
GI50 (MOLT-4): 5.13 µM
LC50 (MOLT-4): > 100 µM
GI50 (HL-60(TB)): 2.27 µM
CC50 (HL-60(TB)): > 100 µM
